Experimental data reported in the RNAGym collection of RNA variant scans (doi:10.1126/science.aae0568).
Fewer inactive variants are shown than the library holds.

B1: tRNA (parent)
chain: GUUCCGUUGGCGUAAUGGUAACGCGUCUCCCUCCUAAGGAGAAGACUGCGGGUUCGAGUCCCGUACGGAACG

Variants of: B1
Assay: yeast fitness relative to wild type (ratio to wild type); higher = fitter; tRNA-Arg(CCU), competitive growth, 37 C, YPD
Summary of the method: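 For this measurement, the tRNA-Arg(CCU) gene was varied by chemical synthesis at a 3% per-site mutation rate across 69 sites, and each variant was placed at the native genomic locus in Saccharomyces cerevisiae. The pooled strains went through a 24-hour competition in YPD at 37°C in six parallel replicates, with amplicons from start and end populations read by 100-nucleotide paired-end sequencing. Darwinian fitness relative to wild type followed from the change in each genotype's frequency. Genotypes needed ≥ 100 starting reads, and estimates < 0.5 were set to 0.5.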

Variant | yeast fitness
C24G C46G C66U | ≤ 0.5
C24G C30U A40G G44A U47C G51C | ≤ 0.5
C24G A45G G51C U54A G56C | ≤ 0.5
C24G A36G A70G | ≤ 0.5
C24G C31U C61U | ≤ 0.5
C24G A37C C49U A69U | 0.545
C24G G25A A65G | 0.609
C24G G25A G48A | 0.697
C24A C49G A69C | ≤ 0.5
C24A U35G A65C | ≤ 0.5
C24A U26G | 0.655
C24G A42G A43U C46U C62U | ≤ 0.5
C24G A69U | 0.658
C24G A69G | 0.503
C24G A36G A42C C61U C62G | ≤ 0.5
C24G C60U | 0.61
C24G C27U U28C | ≤ 0.5
C24A G63A | 0.658
C24G C27U C33U G50C A65G G68A | ≤ 0.5
C24A U32C C33U U54C | 0.602
C24G G44C G58C | 0.547
C24G C27U C33U A45G G50C G68A | ≤ 0.5
C24G A36G C55A | ≤ 0.5
C24G A36U A40U C46G G48C | 0.557

Variant | yeast fitness
C24G C55U A65G | 0.546
C24G C30A C46U G52C | ≤ 0.5
C24G C29U G38C | 0.62
C24G G56A | 0.618
C24G C49A C62G G68U | ≤ 0.5
C24G A36C C55G A65G | ≤ 0.5
C24A G25A U47C | ≤ 0.5
C24G G39C C61U C66U | ≤ 0.5
C24G C33G C66U | ≤ 0.5
C24A C49A | 0.577
C24G C31G A45G C60G | ≤ 0.5
C24A C34U G41A | ≤ 0.5
C24G C46U G58C C61U | 0.597
C24G G38C G50C | ≤ 0.5
C24G A57U G58A A65U | ≤ 0.5
C24G A43G G63U U64A | 0.577
C24A U32C C55A C60U | 0.698
C24G A57G C61A A65C C66U | ≤ 0.5
C24G A40U G67C | ≤ 0.5
C24G A45C A69U | 0.611
C24G A42C G68A | ≤ 0.5
C24G C60U G68A | 0.789
C24G G25C A45G | 0.512
C24G U26A C31U A45C A69U | ≤ 0.5

Variant | yeast fitness
C24G A65G | 0.703
C24G G50U | 0.544
C24G U26A A37G G48A | ≤ 0.5
C24G C49U A57U | ≤ 0.5
C24G C33A C62A | ≤ 0.5
C24G C31U C33A G50C | ≤ 0.5
C24G C33U A65U | ≤ 0.5
C24G C49U | 0.576
C24G C49G | 0.544
C24A G39C A57U A70C | ≤ 0.5
C24G C60U A69C | ≤ 0.5
C24G C34G G48A U54A G63C | ≤ 0.5
C24A G41A | 0.738
C24A G39C | 0.705
C24G C34G G50C C61U | ≤ 0.5
C24G C29A A40G G50C | ≤ 0.5
C24G C33U A37U G38A | ≤ 0.5
C24G C30G C31U U35A A36U G44A | 0.695
C24G U26A C60G | ≤ 0.5
C24G C33G U53C C55U A70G | 0.57
C24G A37G G63C C66G | ≤ 0.5
C24G A40C U47A A69G | ≤ 0.5
C24A G38C G48A | ≤ 0.5
C24A G38C G48C | ≤ 0.5

Variant | yeast fitness
C24G G48C C49U | ≤ 0.5
C24G C33U | 0.646
C24G C33G | 0.666
C24G C30A A40C | 0.547
C24A U47A A70U | ≤ 0.5
C24G G44C C66U | ≤ 0.5
C24G G38A U64A | ≤ 0.5
C24A G41C G48A | 0.625
C24G G39C C61U | ≤ 0.5
C24A U64G | 0.68
C24A U64A | 0.622
C24A C49U C62U | 0.654
C24G A42G | 0.587
C24G A42C | 0.63
C24G C30A A40C A57G C61U | ≤ 0.5
C24G G38C A65U | 0.509
C24A G38A U47A C55G C61U | ≤ 0.5
C24G C49G G56A | 0.574
C24G G25C C30G U32C A57G | ≤ 0.5
C24G A40C C49A A69U | 0.589
C24G A40C A69C | ≤ 0.5
C24A G39A C60A | ≤ 0.5
C24G A36U A37C C66U G67A | ≤ 0.5
C24G G41A G51A | ≤ 0.5

Variant | yeast fitness
C24G C31U C33G A42C A43U | 0.574
C24G C55A | 0.66
C24G C55G | 0.649
C24G G68C | 0.599
C24G C31G C33A G50C C55G A57U C62U | ≤ 0.5
C24G C33U A43G U47A | 0.682
C24G C55U U64A | 0.674
C24G A45G U53G | ≤ 0.5
C24G C31U A43G A45C U64A | ≤ 0.5
C24G G68C A70C | 0.578
C24G C55A A70C | ≤ 0.5
C24G A42G A65G | ≤ 0.5
C24A C49A C61G | ≤ 0.5
C24G A57U A69C | ≤ 0.5
C24G A43C G52C C55U A69C | ≤ 0.5
C24G C30A G44C U47C U59A | ≤ 0.5
C24A C46U | 1.1
C24A C46A | 1.01
C24G A37C U59C C62U G68U | ≤ 0.5
C24G A36C C46U G52A | 0.637
C24G | 0.609
C24G U26A C46A C62U | 0.578
C24G C33U U35A C61G | ≤ 0.5
C24G C30G C55G | ≤ 0.5

Variant | yeast fitness
C24G C31U A37G G50C A57U | 0.648
C24G G56A A57C | ≤ 0.5
C24G C49A U53A G67A | ≤ 0.5
C24A U35G C46U G68A | ≤ 0.5
C24G C33G C55U | ≤ 0.5
C24G A36C A37G A70C | ≤ 0.5
C24G G38C C46A U53C C61G | ≤ 0.5
C24A G51A C66U | ≤ 0.5
C24A C49A G56C G68C | ≤ 0.5
C24G G25A C31G A57U | 0.532
C24A C34U G52A | ≤ 0.5
C24G G48A G52C A57C C60U | ≤ 0.5
C24G C55U G68C | ≤ 0.5
C24G C27U C33U A57C | ≤ 0.5
C24G C61G G68A | ≤ 0.5
C24G A37G G56A G58A G67A | ≤ 0.5
C24G C62G | 0.541
C24G C62U | 0.562
C24G G41C | 0.582
C24A C66U | 0.691
C24G C29G C46G G67C | ≤ 0.5
C24G A45C C49A G52A | ≤ 0.5
C24A G51C G52C | ≤ 0.5
C24G G63C A65U | 0.596

Variant | yeast fitness
C24G C49U C61A | ≤ 0.5
C24G C60G A70G | ≤ 0.5
C24G A37C G58A G68A | ≤ 0.5
C24G A36U U64C | 0.52
C24G C46G G48A C55U U64A A69C | 0.5
C24G A57C U64A | ≤ 0.5
C24G C61U | 0.59
C24G C27U G52C | 0.566
C24A U32C C61G | ≤ 0.5
C24A U26A A43U C55A C66U | ≤ 0.5
C24A G58A A70G | 0.574
C24G C31A C33U U35A A57G U64C | ≤ 0.5
C24G C30U C49G | 0.664
C24G C27G A40C U47A | ≤ 0.5
C24A U47A | 0.619
C24G A57G | 0.524
C24G A57U | 0.578
C24G A42U C49U G67C | ≤ 0.5
C24G C29U A42G G51C | ≤ 0.5
C24G C34G G38C C62G A69C | ≤ 0.5
C24G C49U G51A C61A A69U | ≤ 0.5
C24A G50A C66U | 0.5
C24G C46U G50A G56C C62A C66U | ≤ 0.5
